Test results taken from ChEMBL document CHEMBL2380256, “Discovery of novel Jak2-Stat pathway inhibitors with extended residence time on target” (Bioorg Med Chem Lett, 2013).
Activity calls are given as the source filed them. The rule behind the calls is not given here.

Legend:
[1] = molecular target: T1, Tyrosine-protein kinase JAK2 (Homo sapiens, UniProt O60674); test: Inhibition of JAK2 (unknown origin) using biotinylated TYK2 peptide as substrate after 60 mins
[2] = Growth inhibition of mouse BA/F3 cells transfected with JAK3 TEL domain after 24 hrs by Alamar Blue assay; assay type: functional, cell-based; conditions: BaF3, 24 h
[3] = molecular target: T2, Tyrosine-protein kinase JAK3 (Homo sapiens, UniProt P52333); test: Inhibition of JAK3 (unknown origin) using biotinylated poly-EY peptide as substrate after 60 mins by HTRF assay
T2 sequence (P52333 whole entry): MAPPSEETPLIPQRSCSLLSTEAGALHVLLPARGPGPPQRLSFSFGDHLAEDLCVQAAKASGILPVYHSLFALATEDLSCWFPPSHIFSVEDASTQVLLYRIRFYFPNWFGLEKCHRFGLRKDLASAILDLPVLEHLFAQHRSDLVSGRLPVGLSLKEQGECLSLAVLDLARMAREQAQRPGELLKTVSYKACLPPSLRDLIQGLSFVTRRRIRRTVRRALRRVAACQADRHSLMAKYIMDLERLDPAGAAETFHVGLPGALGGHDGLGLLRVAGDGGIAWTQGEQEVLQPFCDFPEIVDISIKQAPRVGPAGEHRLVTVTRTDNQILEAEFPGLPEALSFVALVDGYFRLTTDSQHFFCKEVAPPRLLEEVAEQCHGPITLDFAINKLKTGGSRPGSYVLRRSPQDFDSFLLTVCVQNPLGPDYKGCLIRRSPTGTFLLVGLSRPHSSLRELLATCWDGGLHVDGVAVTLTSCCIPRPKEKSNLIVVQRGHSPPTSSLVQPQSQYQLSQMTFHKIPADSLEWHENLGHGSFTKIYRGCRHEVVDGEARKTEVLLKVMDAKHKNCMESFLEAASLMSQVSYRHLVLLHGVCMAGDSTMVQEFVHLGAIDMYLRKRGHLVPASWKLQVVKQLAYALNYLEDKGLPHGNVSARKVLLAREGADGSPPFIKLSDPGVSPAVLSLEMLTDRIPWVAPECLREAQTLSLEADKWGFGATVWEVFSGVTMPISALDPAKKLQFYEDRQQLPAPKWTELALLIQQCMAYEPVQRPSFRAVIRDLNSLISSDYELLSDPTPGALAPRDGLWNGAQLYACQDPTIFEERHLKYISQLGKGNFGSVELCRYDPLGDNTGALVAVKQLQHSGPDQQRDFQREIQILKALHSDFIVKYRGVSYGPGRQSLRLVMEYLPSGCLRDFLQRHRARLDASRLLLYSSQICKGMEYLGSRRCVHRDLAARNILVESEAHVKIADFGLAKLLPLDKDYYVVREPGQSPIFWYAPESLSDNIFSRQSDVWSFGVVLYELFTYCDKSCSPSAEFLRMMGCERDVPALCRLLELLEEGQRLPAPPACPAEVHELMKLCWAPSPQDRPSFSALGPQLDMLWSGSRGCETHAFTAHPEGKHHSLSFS

[4] = Growth inhibition of mouse BA/F3 cells transfected with JAK2 TEL domain after 24 hrs by Alamar Blue assay; assay type: functional; conditions: BaF3, 24 h
Homo sapiens = species on record: Homo sapiens; test: Selectivity ratio of IC50 for JAK3 (unknown origin) to IC50 for JAK2 (unknown origin)
Procedure, shortened: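 Jak2 and Jak3 enzyme IC50s determined at 5 mM ATP; the ratio is the Jak3 IC50 divided by the Jak2 IC50.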

Hepatocyte = test: Metabolic stability in human hepatocytes measured per 10^6 cells; assay type: ADME, cell-based
[5] = molecular target: T1, Tyrosine-protein kinase JAK2; test: Competitive inhibition of JAK2 (unknown origin)
[6] = Volume of distribution at steady state in Han Wistar rat at 10 mg/kg, po and 3 mg/kg, iv; assay type: ADME, organism-based; conditions: in vivo, read-out: Vdss
[7] = Volume of distribution at steady state in CD1 mouse at 10 mg/kg, po and 3 mg/kg, iv; assay type: ADME, organism-based; conditions: in vivo, read-out: Vdss
Procedure, shortened: (§1)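 Single-dose PK: female CD-1 mice and male Han Wistar rats, 10 mg/kg po in 0.1% HPMC and 3 mg/kg iv in DMA/PEG/saline 40/40/20.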

[8] = Total plasma concentration in nude mouse allografted with mouse Ba/F3 cells expressing JAK2 TEL domain at 5 mg/kg, po qd measured at 6 hrs; assay type: ADME, organism-based, BaF3; design: dose 5 mg/kg, route oral
Procedure, shortened: (§2)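 Female nude mice implanted intravenously with Ba/F3 TEL-JAK2 cells on day 0 and dosed orally on day 10. Total plasma drug concentration was measured at the stated times post-dose, averaged over n = 3 per dose and time point.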

[9] = Total plasma concentration in nude mouse allografted with mouse Ba/F3 cells expressing JAK2 TEL domain at 10 mg/kg, po qd measured at 2 hrs; assay type: ADME, organism-based, BaF3; design: dose 10 mg/kg, route oral; procedure, shortened: as §2
[10] = AUC in CD1 mouse at 10 mg/kg, po and 3 mg/kg, iv; assay type: ADME, organism-based; conditions: plasma; procedure, shortened: as §1
[11] = Oral bioavailability in CD1 mouse at 10 mg/kg; assay type: ADME, organism-based; conditions: in vivo
Procedure, shortened: (§3)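 Oral bioavailability in female CD-1 mice and male Han Wistar rats: 10 mg/kg po (0.1% HPMC) versus 3 mg/kg iv (DMA/PEG/saline 40/40/20). %F = (AUCpo × DoseIV)/(AUCIV × Dosepo) × 100.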

[12] = Oral bioavailability in Han Wistar rat at 10 mg/kg; assay type: ADME, organism-based; conditions: in vivo; procedure, shortened: as §3
Mus musculus [13] = test: In vivo inhibition of JAK2 TEL domain (unknown origin) transfected in mouse Ba/F3 cells allografted in nude mouse assessed as inhibition of STAT5 phosphorylation at 5 mg/kg, po qd after 6 hrs; assay type: functional, organism-based; design: dose 5 mg/kg; conditions: BaF3
Procedure, shortened: (§4)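 Female nude mice implanted intravenously with Ba/F3 TEL-JAK2 cells on day 0 and given a single oral dose on day 10. pStat5 was measured at the stated times post-dose. % inhibition was scaled between vehicle and a control inhibitor as maximum and minimum, with n = 3 per dose and time point, reported as mean ±SD.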

[14] = Clearance in beagle dog at 5 mg/kg, po and […] mg/kg, iv; assay type: ADME, organism-based, Canis lupus familiaris; conditions: in vivo, 2.5 mg/kg
[15] = Volume of distribution at steady state in beagle dog at 5 mg/kg, po and 2.5 mg/kg, iv; assay type: ADME, organism-based, Canis lupus familiaris; conditions: in vivo, read-out: Vdss
Procedure, shortened: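 Male Beagle dogs. Oral 5 mg/kg in 0.1% HPMC; intravenous 2.5 mg/kg in HP-β-CD.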

[16] = Total plasma concentration in nude mouse allografted with mouse Ba/F3 cells expressing JAK2 TEL domain at 10 mg/kg, po qd measured at 6 hrs; assay type: ADME, organism-based, BaF3; design: dose 10 mg/kg, route oral; procedure, shortened: as §2
SET-2 = test: Growth inhibition of human SET2 harboring JAK2 V617F mutant after 24 hrs by Alamar Blue assay; assay type: functional; conditions: SET-2, 24 h
[17] = Growth inhibition of human UKE1 cells harboring JAK2 V617F mutant after 2 days by [3H]-thymidine incorporation assay; assay type: functional
[18] = AUC in beagle dog at 5 mg/kg, po and […] mg/kg, iv; assay type: ADME, organism-based, Canis lupus familiaris; conditions: plasma
[19] = Clearance in CD1 mouse at 10 mg/kg, po and 3 mg/kg, iv; assay type: ADME, organism-based; conditions: in vivo; procedure, shortened: as §1
[20] = Clearance in Han Wistar rat at 10 mg/kg, po and 3 mg/kg, iv; assay type: ADME, organism-based; conditions: in vivo; procedure, shortened: as §1
[21] = Fraction unbound in nude mouse plasma allografted with mouse Ba/F3 cells expressing JAK2 TEL domain at 5 to 10 mg/kg, po qd after 6 hrs; assay type: ADME, organism-based, BaF3; design: dose 5-10 mg/kg, route oral
Mus musculus [22] = test: In vivo inhibition of JAK2 TEL domain (unknown origin) transfected in mouse Ba/F3 cells allografted in nude mouse assessed as inhibition of STAT5 phosphorylation at 10 mg/kg, po qd after 6 hrs relative to vehicle-treated control; assay type: functional; conditions: BaF3, 6 h; procedure, shortened: as §4
[23] = Oral bioavailability in beagle dog at 5 mg/kg; assay type: ADME, organism-based, Canis lupus familiaris; conditions: in vivo
Procedure, shortened: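 Male Beagle dogs received 5 mg/kg po (0.1% HPMC) and 2.5 mg/kg iv (HP-β-CD). %F = (AUCpo × DoseIV)/(AUCIV × Dosepo) × 100.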

[24] = AUC in Han Wistar rat at 10 mg/kg, po and 3 mg/kg, iv; assay type: ADME, organism-based; conditions: plasma; procedure, shortened: as §1
[25] = Total plasma concentration in nude mouse allografted with mouse Ba/F3 cells expressing JAK2 TEL domain at 5 mg/kg, po qd measured at 2 hrs; assay type: ADME, organism-based, BaF3; design: dose 5 mg/kg, route oral; procedure, shortened: as §2

T1 sequence (O60674 whole entry, the tested form may be a part): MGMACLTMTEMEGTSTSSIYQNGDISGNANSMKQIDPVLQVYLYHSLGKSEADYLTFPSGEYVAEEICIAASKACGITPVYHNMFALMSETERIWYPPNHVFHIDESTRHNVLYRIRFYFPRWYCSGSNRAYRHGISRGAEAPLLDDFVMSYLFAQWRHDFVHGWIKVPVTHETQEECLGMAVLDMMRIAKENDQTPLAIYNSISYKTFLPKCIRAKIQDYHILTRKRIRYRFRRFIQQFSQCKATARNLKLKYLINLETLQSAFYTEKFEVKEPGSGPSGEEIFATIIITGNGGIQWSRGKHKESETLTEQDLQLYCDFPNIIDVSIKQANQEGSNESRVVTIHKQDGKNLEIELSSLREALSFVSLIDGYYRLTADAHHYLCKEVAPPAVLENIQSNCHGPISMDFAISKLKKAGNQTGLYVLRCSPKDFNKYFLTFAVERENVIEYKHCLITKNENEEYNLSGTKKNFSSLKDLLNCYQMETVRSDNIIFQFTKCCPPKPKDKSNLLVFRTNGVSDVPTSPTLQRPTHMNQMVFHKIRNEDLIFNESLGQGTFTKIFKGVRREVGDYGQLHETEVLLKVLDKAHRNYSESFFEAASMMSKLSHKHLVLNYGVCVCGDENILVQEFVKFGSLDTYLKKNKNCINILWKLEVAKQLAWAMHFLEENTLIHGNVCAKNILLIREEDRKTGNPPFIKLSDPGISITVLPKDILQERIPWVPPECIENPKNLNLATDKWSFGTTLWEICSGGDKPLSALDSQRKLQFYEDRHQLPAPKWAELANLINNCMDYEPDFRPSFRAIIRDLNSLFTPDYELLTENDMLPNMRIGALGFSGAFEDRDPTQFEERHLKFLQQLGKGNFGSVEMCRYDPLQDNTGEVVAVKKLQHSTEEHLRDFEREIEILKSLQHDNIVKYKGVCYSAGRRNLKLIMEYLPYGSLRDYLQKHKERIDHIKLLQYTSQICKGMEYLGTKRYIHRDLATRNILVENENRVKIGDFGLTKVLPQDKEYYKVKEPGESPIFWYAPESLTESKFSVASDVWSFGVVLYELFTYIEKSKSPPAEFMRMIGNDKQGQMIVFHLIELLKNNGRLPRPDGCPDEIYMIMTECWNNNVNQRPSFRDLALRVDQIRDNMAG

Which IC50 [1] does the source give for `Cc1cc(Nc2nc(N[C@@H](C)c3ccc(F)cn3)c(F)c(N3CCOCC3)n2)n[nH]1` here?
The IC50 was 0.006 µM.

What about the GI50 ([2]; read-out: GI50) of the same compound?
The GI50 was 0.85 µM.

And the IC50 [3]?
Its IC50 is 0.262 µM.

What about the GI50 [4] of the same compound?
The GI50 was 0.019 µM.

Which results are given for `COc1cc(Nc2nc(N[C@@H](C)c3ncc(F)cn3)c(F)c(N3CCOCC3)n2)n[nH]1`?
IC50 [1]: 0.037 µM; GI50 ([2]; read-out: GI50): 9.4 µM; IC50 [3]: 11.2 µM; GI50 [4]: 0.16 µM

For `Cc1cc(Nc2nc(N[C@@H](C)c3ccc(F)cn3)c(F)c(N3CCN(C)CC3)n2)n[nH]1`, which GI50 ([2]; read-out: GI50) is on record?
Its GI50 is 0.38 µM.

What about the IC50 [3] of the same compound?
The IC50 was 0.015 µM.

For `Cc1cc(Nc2nc(N[C@@H](C)c3ncc(F)cn3)nc(N3CCOCC3)c2F)n[nH]1`, which Ratio IC50 (Homo sapiens) is on record?
The Ratio IC50 was over 10000.

Which results are given for `Cc1cc(Nc2nc(O[C@@H](C)c3ncc(F)cn3)c(F)c(N3CCOCC3)n2)n[nH]1`?
IC50 [1]: < 0.003 µM; Stability (Hepatocyte): < 2 µL/min/1e6 cells; Ki [5]: 0.00072 µM; Vd [6]: 1.6 L/kg; Vd [7]: 1.4 L/kg; concentration at 6 h [8]: 180 ng/mL; concentration at 2 h [9]: 551 ng/mL; GI50 ([2]; read-out: GI50): 0.69 µM; AUC [10]: 14.7 µM·h; bioavailability [11]: 64%; bioavailability [12]: 74%; inhibition (Mus musculus [13]): Active; clearance [14]: 13 mL/min/kg; Vd [15]: 2.4 L/kg; concentration at 6 h [16]: 246 ng/mL; GI50 (SET-2): 0.078 µM; GI50 [17]: 0.05 µM; AUC [18]: 8.5 µM·h; clearance [19]: 17 mL/min/kg; IC50 [3]: 0.02 µM; clearance [20]: 11 mL/min/kg; fraction unbound at 6 h [21]: 0.16; GI50 [4]: 0.006 µM; inhibition in vivo at 10 mg/kg (Mus musculus [22]): > 80%; bioavailability [23]: 56%; AUC [24]: 27.5 µM·h; concentration at 2 h [25]: 325 ng/mL

What does the source list for `Cc1cc(Nc2nc(N[C@@H](C)c3ncc(F)cn3)c(F)c(N3CCOCC3)n2)n[nH]1`?
GI50 ([2]; read-out: GI50): 0.39 µM; Ratio IC50 (Homo sapiens): 76; GI50 [4]: 0.015 µM

For `Cc1cc(Nc2nc(N[C@@H](C)c3ccc(F)cn3)c(F)c(N3CCN(S(C)(=O)=O)CC3)n2)n[nH]1`, which IC50 [1] is on record?
Its IC50 is 0.003 µM.

And the GI50 [2]?
Its GI50 is 0.05 µM.

What about the IC50 [3] of the same compound?
Its IC50 is 0.02 µM.

Which IC50 [1] does the source give for `Cc1cc(Nc2nc(N[C@@H](C)c3ccc(F)cn3)c(F)c(N3CCNCC3)n2)n[nH]1` here?
Its IC50 is 0.004 µM.

What about the GI50 [2] of the same compound?
Its GI50 is 0.48 µM.

What about the IC50 [3] of the same compound?
Its IC50 is 0.03 µM.
